This passage reports IC50 and ED50 results from ChEMBL document CHEMBL1135816, “6-Aryl-1,4-dihydro-benzo[d][1,3]oxazin- 2-ones: a novel class of potent, selective, and orally active nonsteroidal progesterone receptor antagonists” (J Med Chem, 2002).

Bounds are passed on as bounds.

For assay [1], the target named is T1, Androgen receptor (Homo sapiens, UniProt P10275).
T1 sequence (P10275 whole entry): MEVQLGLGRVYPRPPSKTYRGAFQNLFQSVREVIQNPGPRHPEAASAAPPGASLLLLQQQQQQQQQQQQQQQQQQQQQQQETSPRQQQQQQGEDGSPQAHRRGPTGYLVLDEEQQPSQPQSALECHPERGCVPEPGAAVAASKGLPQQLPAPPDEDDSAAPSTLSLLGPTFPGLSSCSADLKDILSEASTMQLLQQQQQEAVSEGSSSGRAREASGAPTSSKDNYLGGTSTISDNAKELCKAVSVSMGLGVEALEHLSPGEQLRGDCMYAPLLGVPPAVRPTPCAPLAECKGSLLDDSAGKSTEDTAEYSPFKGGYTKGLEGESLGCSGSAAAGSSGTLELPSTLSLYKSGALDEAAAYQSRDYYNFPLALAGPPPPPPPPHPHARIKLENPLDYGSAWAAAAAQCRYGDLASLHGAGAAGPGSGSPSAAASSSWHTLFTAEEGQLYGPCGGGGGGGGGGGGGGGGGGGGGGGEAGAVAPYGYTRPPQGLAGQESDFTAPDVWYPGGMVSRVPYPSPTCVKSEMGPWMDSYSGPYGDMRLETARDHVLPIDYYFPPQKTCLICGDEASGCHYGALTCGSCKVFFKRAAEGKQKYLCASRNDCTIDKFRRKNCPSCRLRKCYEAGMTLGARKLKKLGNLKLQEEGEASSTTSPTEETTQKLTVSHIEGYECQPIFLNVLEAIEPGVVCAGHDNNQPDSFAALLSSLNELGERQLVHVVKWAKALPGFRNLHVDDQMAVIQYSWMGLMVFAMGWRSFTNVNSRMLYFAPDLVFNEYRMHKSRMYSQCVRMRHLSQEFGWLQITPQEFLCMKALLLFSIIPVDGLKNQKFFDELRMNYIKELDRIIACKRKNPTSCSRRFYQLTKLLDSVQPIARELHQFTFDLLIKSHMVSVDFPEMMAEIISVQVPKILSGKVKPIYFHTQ
Kind of assay: Antagonist activity against the Androgen Receptor (AR).

The target in assay [2] is Estrogen receptor (Homo sapiens, UniProt Q92731+P03372). As to the kind of experiment: Antagonist activity against the Estrogen Receptor (ER). The format is functional.
Assay [3] concerns the target T2, Progesterone receptor (Rattus norvegicus) (UniProt Q63449).
T2 sequence (whole entry): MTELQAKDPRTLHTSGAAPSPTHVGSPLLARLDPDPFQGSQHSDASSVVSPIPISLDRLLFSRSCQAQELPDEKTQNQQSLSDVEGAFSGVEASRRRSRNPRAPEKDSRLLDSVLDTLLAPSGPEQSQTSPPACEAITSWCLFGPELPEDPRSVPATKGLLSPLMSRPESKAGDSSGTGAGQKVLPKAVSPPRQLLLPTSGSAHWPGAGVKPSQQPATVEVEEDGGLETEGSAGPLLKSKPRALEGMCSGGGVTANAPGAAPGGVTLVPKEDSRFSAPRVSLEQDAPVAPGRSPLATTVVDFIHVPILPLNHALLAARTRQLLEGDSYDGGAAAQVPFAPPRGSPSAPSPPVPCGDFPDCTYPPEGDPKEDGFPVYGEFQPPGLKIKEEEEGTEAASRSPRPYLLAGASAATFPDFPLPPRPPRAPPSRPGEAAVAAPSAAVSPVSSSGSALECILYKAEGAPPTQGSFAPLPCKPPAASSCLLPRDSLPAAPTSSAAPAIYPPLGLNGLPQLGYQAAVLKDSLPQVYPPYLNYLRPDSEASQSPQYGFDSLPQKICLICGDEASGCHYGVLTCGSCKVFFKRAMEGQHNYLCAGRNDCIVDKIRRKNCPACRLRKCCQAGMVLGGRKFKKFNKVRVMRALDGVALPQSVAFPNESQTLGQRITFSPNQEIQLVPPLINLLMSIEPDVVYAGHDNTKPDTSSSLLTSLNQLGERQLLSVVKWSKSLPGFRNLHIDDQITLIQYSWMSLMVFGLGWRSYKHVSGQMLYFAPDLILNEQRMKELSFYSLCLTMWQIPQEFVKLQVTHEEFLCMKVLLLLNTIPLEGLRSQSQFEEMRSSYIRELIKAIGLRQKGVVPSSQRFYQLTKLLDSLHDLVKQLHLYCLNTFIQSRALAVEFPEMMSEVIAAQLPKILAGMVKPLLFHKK
As to the kind of experiment: inhibitory activity against progesterone receptor (PR) in ovariectomized mature female rat complement C3 model. It counts as functional. In outline:
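Adult ovariectomized rats given oral doses; read-out is reversal of progestin down-regulation of estrogen-induced complement C3 synthesis in uterine epithelium. ED50 averaged from at least duplicate determinations.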

Assay [4] has as its target T3, Progesterone receptor (Homo sapiens, UniProt P06401).
T3 sequence (P06401 whole entry): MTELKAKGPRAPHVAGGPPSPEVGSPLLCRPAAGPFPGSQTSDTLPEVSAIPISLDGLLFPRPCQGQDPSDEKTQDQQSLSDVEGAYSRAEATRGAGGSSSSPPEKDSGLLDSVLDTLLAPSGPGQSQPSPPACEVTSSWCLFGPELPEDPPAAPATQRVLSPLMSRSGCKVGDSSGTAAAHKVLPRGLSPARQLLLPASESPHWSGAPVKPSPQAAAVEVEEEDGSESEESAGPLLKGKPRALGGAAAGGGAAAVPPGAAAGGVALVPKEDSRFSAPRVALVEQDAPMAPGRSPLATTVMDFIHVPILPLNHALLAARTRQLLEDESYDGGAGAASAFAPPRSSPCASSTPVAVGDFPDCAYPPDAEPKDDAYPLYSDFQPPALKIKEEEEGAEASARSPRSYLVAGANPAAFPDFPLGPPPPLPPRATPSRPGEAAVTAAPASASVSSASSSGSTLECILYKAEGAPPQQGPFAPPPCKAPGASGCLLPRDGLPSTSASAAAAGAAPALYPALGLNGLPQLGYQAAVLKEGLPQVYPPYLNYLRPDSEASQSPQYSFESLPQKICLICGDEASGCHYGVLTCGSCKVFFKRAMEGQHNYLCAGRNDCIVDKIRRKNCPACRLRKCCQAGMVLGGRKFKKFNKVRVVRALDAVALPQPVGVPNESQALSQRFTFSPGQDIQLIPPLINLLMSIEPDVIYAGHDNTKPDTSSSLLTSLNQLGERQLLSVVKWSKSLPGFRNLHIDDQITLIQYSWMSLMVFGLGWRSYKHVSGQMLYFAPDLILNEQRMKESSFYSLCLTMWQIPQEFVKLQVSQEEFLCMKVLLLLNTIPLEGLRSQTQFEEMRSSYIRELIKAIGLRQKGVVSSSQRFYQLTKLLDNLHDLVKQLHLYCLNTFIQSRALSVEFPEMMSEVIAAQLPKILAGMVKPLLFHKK
Kind of assay: Antagonist activity against the Progesterone Receptor (PR). The format is functional. In outline: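 Antagonism run in CV-1 cells co-transfected with hPR and PRE-luciferase plasmids, with luciferase read-out; IC50 taken as the mean of at least duplicate determinations.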

Assay [5] concerns the target T3, Progesterone receptor. Kind of assay: Antagonist activity against progesterone receptor (PR) in an assay using PRE-luciferase plasmid co-transfected CV-1 cells. The format is functional, cell-based. The method in brief: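 CV-1 cells cotransfected with hPR and PRE-luciferase plasmids, luciferase read-out; IC50 averaged from at least duplicate determinations.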

As a reminder, the IC50 is the concentration at which inhibition is half-maximal. As a reminder, the ED50 is the midpoint of the dose-response relation. `CC1(C)OC(=O)Nc2ccc(-c3ccc(F)c(Cl)c3)cc21`: the IC50 was 207 nM in assay [1] and > 10000 nM in assay [2]. In assay [3], this compound showed an ED50 of 2.5 mg/kg.
Consider `CC1(C)OC(=O)Nc2ccc(-c3coc(C#N)c3)cc21`, for which the IC50 turned out to be 129 nM in assay [1], 40.2 nM in assay [4] and 40.2 nM in assay [5].
For `CC1(C)OC(=O)Nc2ccc(-c3csc(C#N)c3)cc21`, the half-inhibitory concentration (IC50) was determined as 280 nM in assay [1], 6.7 nM in assay [4] and 6.7 nM in assay [5].
Take `CC1(C)OC(=O)Nc2ccc(-c3cc(F)cc(C#N)c3)cc21`: the half-inhibitory concentration (IC50) in assay [1] was 1290 nM; in assay [4] it was 15.9 nM; in assay [2], > 10000 nM; in assay [5], 15.9 nM. Also, the 50% effect level in assay [3] (ED50) was put at a dose of 1 mg/kg.
